The full list was thinned out, with hits kept by preference.
IDH1 mut inh: blocks human IDH1 R132H reductase activity; O75874; diaphorase/resazurin fluorescence, 60 min; inhibition, % at 10 µM; 0.18% of 70,000 active; AID 624101; in the data active means inhibition above about 34%; inconclusive means no clear call, values can overlap the other calls; inactive means below about 11%;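 further: 0% = DMSO and 100% = no enzyme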
GASC1 inh: KDM4C (human) demethylase inhibition; 0.15% of 96,000 active; GST-KDM4C 2-372, H3K9me3 peptide, LANCE TR-FRET; inhibition, % at 12.5 µM;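 active means mean replicate inhibition above about 25%, with at least 55% of replicates also reaching it, limit read from the data, passing the limit was not always enough; inconclusive means only one of those two conditions met; inactive means neither condition met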
Target sequence (Q9H3R0 2-372 limits assumed): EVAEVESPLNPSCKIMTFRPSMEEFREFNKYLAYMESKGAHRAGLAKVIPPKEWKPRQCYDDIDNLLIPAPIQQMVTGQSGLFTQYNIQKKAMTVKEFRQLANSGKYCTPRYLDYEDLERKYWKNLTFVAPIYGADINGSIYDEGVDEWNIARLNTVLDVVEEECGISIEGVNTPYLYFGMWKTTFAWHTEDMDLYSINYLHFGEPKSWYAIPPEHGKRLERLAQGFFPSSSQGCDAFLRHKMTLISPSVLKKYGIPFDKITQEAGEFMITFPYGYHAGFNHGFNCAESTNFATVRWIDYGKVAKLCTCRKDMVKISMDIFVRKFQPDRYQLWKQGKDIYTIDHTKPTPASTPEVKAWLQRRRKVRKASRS
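System: N-terminal GST-fused human GASC-1 (KDM4C) fragment, residues 2-372 / Amount: 10 nM GST-KDM4C in enzyme reaction / Also added: H3K9me3 peptide with Fe(II)/2OG / Times: 30 min demethylation and 1 h detection at room temperature / Signal: LANCE TR-FRET / Read-out basis: Fall in 671/618 emission ratio as inhibition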
T cruzi growth-1: blocks T. cruzi growth in NIH3T3 culture; T. cruzi beta-gal in NIH3T3, GalScreen luminescence, 90 h; inhibition, % at 8.34 µM; 5.9% of 77,000 active;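 active means mean inhibition above about 93%, with at least 55% of replicates each passing it, limit read from the data, passing the limit was not always enough; inconclusive means only one of those two conditions holds; inactive means neither condition holds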
T cruzi growth-2: blocks T. cruzi growth in NIH3T3 host cells; shares compounds with T cruzi growth-1; T. cruzi beta-gal in NIH3T3, GalScreen luminescence, 90 h; inhibition, % at 8.35 µM; 72% of 5,600 active;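 active means mean replicate inhibition above about 95% and at least 55% of replicates individually reaching it, limit read from the data; inconclusive means only one of the two criteria is met; inactive means neither criterion is met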
T cruzi growth-3: blocks T. cruzi growth in NIH3T3 host cells; AID 651740; 21% of 5,600 active; T. cruzi beta-gal in NIH3T3, GalScreen luminescence, 90 h; inhibition, % at 2.09 µM; shares compounds with T cruzi growth-1;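 active means mean inhibition above about 95%, with at least 55% of replicates also reaching it, limit read from the data; inconclusive means meets just one of the two conditions; inactive means meets neither condition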;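 further: plate controls were neutral control median for no effect and positive control median for full effect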
3T3 cytotox: NIH/3T3 (mouse) viability loss | 14% of 5,600 active | AID 651742 | shares compounds with T cruzi growth-1 | NIH/3T3 viability, CellTiter-Glo ATP luminescence, 90 h | cytotoxicity (signal decrease), % at 8.35 µM;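 active means mean signal decrease across replicates above about 35% based on untreated-well scatter, with enough replicates individually passing, limit read from the data; inconclusive means no rule stated though some were filed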;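 further: 0% = median of neutral control wells and 100% = median of positive control wells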
NIH3T3 tox 2: kills mouse NIH/3T3 fibroblasts; AID 651744; NIH/3T3 viability, CellTiter-Glo ATP luminescence, 90 h; shares compounds with T cruzi growth-1; 56% of 5,600 active; inhibition, % at 24.9 µM;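 active means mean loss of cell viability signal at or above a set limit, and enough replicates individually reaching it; inconclusive means meets only the mean limit or only the replicate share; inactive means meets neither condition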;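 further: 0% = median of neutral control wells and 100% = median of positive control wells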
Active calls of the source: *; ? = inconclusive; / = not tested or not shown.

SMILES	IDH1 mut inh	GASC1 inh	T cruzi growth-1	T cruzi growth-2	T cruzi growth-3	3T3 cytotox	NIH3T3 tox 2
Cc1cc2ncn(CC(O)COc3ccc4cc(Br)ccc4c3)c2cc1C (centres undefined)	0.4	/	/	/	/	/	/
C[C@@H]1CN([C@@H](C)CO)C(=O)c2cc(NS(=O)(=O)c3ccc(F)cc3)ccc2O[C@@H](C)CCCCO[C@H]1CN(C)Cc1ccc2c(c1)OCO2	0.9	-0.5	71.5	/	/	/	/
C[C@@H]1CN([C@H](C)CO)C(=O)c2cc(-c3ccccc3F)cnc2O[C@H]1CN(C)C	-1.3	0.2	-58.4	/	/	/	/
CC1(C)CC2/C(CO)=C\C=C[C@@](C)(O)CC[C@]21O (some centres undefined)	-0.1	/	/	/	/	/	/
O=C(C[C@H]1CC[C@H]2[C@@H](COC[C@H](O)CN2Cc2cc(F)ccc2F)O1)NCc1ccc(Cl)cc1	/	0.7	?	40.5	11.0	2.6	17.4
C[C@@H]1CN([C@@H](C)CO)C(=O)c2c(c3ccccc3n2C)-c2ccccc2CO[C@@H]1CN(C)Cc1cccnc1	6.1	1.7	135.3*	99.1*	13.1	19.0	69.0*
Cc1cc(Oc2coc3cc(OCC(=O)Nc4ccccc4F)ccc3c2=O)cc(C)c1Cl	0.3	/	/	/	/	/	/
C[C@@H]1CCCCO[C@H](CN(C)Cc2ccc(Cl)c(Cl)c2)[C@@H](C)CN([C@@H](C)CO)C(=O)c2cc(NC(=O)Nc3ccc4c(c3)OCO4)ccc2O1	/	-5.2	64.8	/	/	/	/
C[C@@H]1CN([C@H](C)CO)S(=O)(=O)c2ccc(C3=CCCCC3)cc2O[C@H]1CN(C)Cc1cncnc1	/	1.2	43.3	/	/	/	/
O=C(NC1CCCC1)N1CCCCN2[C@H](CO)[C@H](c3ccc(-c4ccccc4)cc3)[C@H]2C1	/	-0.8	104.0*	84.4	86.2	2.5	103.6*
C[C@H](CO)N1C[C@H](C)[C@H](CN(C)S(=O)(=O)c2cccs2)Oc2ncc(C#Cc3ccc(F)cc3)cc2C1=O	0.4	-3.5	111.9*	106.1*	77.9	22.6	22.1
Cc1ccc(S(=O)(=O)Nc2ccc3c(c2)C(=O)N([C@@H](C)CO)C[C@@H](C)[C@H](CN(C)CC2CC2)OCCCC[C@H](C)O3)cc1	1.4	0.3	34.8	/	/	/	/
CNC[C@H]1Oc2cc(C#Cc3cccc(F)c3)ccc2S(=O)(=O)N([C@H](C)CO)C[C@@H]1C	1.2	-3.4	?	104.5*	61.6	30.9	105.1*
COC(=O)c1ccccc1NC(=O)C(C)NS(=O)(=O)c1cc(Cl)ccc1Cl (centres undefined)	0.0	/	/	/	/	/	/
CC(C)Oc1ccccc1-c1nc(SCC(N)=O)n[nH]1	0.2	/	/	/	/	/	/
CN1C(=O)c2cc(NC(=O)c3ccc(F)c(F)c3)ccc2OC[C@@H]2O[C@H](CC(=O)N[C@H]3CCN(Cc4ccccc4)C3)CC[C@@H]21	/	-0.8	104.2*	104.1*	81.9	-0.1	32.0*
Cc1cccc(C)c1OCC(=O)NCc1cccnc1	2.9	/	/	/	/	/	/
C[C@@H]1CN([C@H](C)CO)C(=O)c2cc(NS(=O)(=O)c3ccccc3)ccc2O[C@@H](C)CCCCO[C@@H]1CN(C)C(=O)NC1CCCCC1	/	-0.1	90.1	/	/	/	/
CC(=O)OC1=C(C(=O)c2ccccc2)N(C)S(=O)(=O)c2ccccc21	-0.5	/	/	/	/	/	/
OC[C@@H]1[C@@H](c2ccc(C#CC3CC3)cc2)[C@@H]2CN(CCC(F)(F)F)CCCCN12	/	/	83.0	/	/	/	/
Cc1ccc(S(=O)(=O)Nc2ccc3c(c2)C(=O)N([C@@H](C)CO)C[C@H](C)[C@H](CN(C)S(=O)(=O)c2ccc(Cl)cc2)OCCCC[C@@H](C)O3)cc1	2.1	0.0	98.7*	101.8*	113.1*	7.0	46.9*
N#C[C@H]1[C@@H](c2ccc(/C=C/c3ccccc3)cc2)[C@@H](CO)N1C(=O)C1CCOCC1	/	-2.0	43.3	/	/	/	/
C[C@@H]1CN([C@H](C)CO)C(=O)c2cc(C#C[C@@H](C)O)cnc2O[C@@H]1CN(C)C(=O)Nc1ccc(C(F)(F)F)cc1	-3.0	1.5	/	/	/	/	/
C[C@@H]1CN([C@H](C)CO)C(=O)c2cc(NC(=O)Nc3ccc(F)cc3)ccc2O[C@@H](C)CCCCO[C@@H]1CN(C)S(=O)(=O)c1ccccc1	10.0	16.8	102.5*	83.5	-13.2	-13.4	-3.4
CCC(=O)N1CC[C@H]2[C@H](CO)Nc3ccc(-c4ccccc4)cc3[C@H]21	/	-2.0	33.0	/	/	/	/
SMILES	IDH1 mut inh	GASC1 inh	T cruzi growth-1	T cruzi growth-2	T cruzi growth-3	3T3 cytotox	NIH3T3 tox 2
CS(=O)(=O)N(CC(=O)Nc1cc(Cl)ccc1Oc1ccccc1)c1ccccc1F	-0.4	/	/	/	/	/	/
Cc1noc(C)c1S(=O)(=O)N(C)C[C@@H]1OCCCC[C@@H](C)Oc2ccc(NC(=O)Nc3cccc4ccccc34)cc2C(=O)N([C@H](C)CO)C[C@H]1C	1.4	-8.7	109.1*	109.7*	100.2*	-7.0	?
N#Cc1cccc(-c2ccc([C@H]3[C@@H](CO)N4CCCCN(C(=O)Nc5ccc(F)cc5)C[C@@H]34)cc2)c1	/	-0.1	122.8*	109.4*	78.6	2.5	8.4
CCCN(C)C[C@@H]1Oc2cc(C#CC3CCCC3)ccc2S(=O)(=O)N([C@@H](C)CO)C[C@H]1C	-2.0	3.7	103.2*	107.9*	77.1	38.6*	103.5*
COc1ccccc1NC(=O)N1CC[C@@H]2[C@H]1c1cc(-c3ccccc3)ccc1N(C)[C@@H]2CO	/	-2.1	86.7	/	/	/	/
C[C@@H]1CN([C@@H](C)CO)C(=O)c2c(c3ccccc3n2C)-c2ccccc2CO[C@@H]1CN(C)Cc1ccc(O)cc1	/	-1.4	/	/	/	/	/
C[C@H]1CN([C@@H](C)CO)S(=O)(=O)c2ccc(C3=CCCCC3)cc2O[C@@H]1CN(C)Cc1cccnc1	/	3.3	/	/	/	/	/
COc1ccc(NC(=O)Nc2ccc3c(c2)C(=O)N([C@H](C)CO)C[C@@H](C)[C@@H](CN(C)S(=O)(=O)c2cccs2)OCCCC[C@@H](C)O3)cc1	-2.3	-2.6	/	/	/	/	/
COc1cccc(S(=O)(=O)N(C)C[C@@H]2Oc3ncc(/C=C/c4ccccc4)cc3C(=O)N([C@H](C)CO)C[C@@H]2C)c1	0.1	-1.4	106.4*	104.7*	72.9	?	77.1*
C[C@H]1CN([C@@H](C)CO)S(=O)(=O)c2ccc(-c3ccncc3)cc2O[C@@H]1CN(C)C(=O)Nc1ccc(C(F)(F)F)cc1	4.6	-1.2	102.1*	104.3*	85.4	28.8	78.8*
COc1ccc(S(=O)(=O)N(C)C[C@@H]2Oc3ccc(NC(=O)Cc4cn(C)c5ccccc45)cc3C(=O)N([C@@H](C)CO)C[C@H]2C)cc1	-19.3	2.5	57.6	/	/	/	/
CC(C)CC#Cc1ccc2c(c1)O[C@@H](CN(C)Cc1cccnc1)[C@H](C)CN([C@@H](C)CO)S2(=O)=O	18.8	0.1	93.9	/	/	/	/
N#Cc1cccc(-c2ccc([C@@H]3[C@H]4CN(C(=O)Nc5ccc(F)cc5)CCCCN4[C@H]3CO)cc2)c1	/	-0.3	83.9	/	/	/	/
